Calls of active or inactive are those of the source.
Assays:
[1] = tested on: HCT-15; assay: Antiproliferative activity against human HCT15 cells assessed as effect on cell adhesion after 24 hrs by light microscopic analysis; format: functional, cell-based
Method in brief: (§1)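 Cancer cells treated with 0−10 μM and examined by light microscopy for changes in cell adhesion and morphology.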

[2] = tested on: HeLa S3; assay: Antiproliferative activity against human HeLaS3 cells assessed as effect on cell adhesion after 24 hrs by light microscopic analysis; format: functional, cell-based; method in brief: as §1
[3] = tested on: HCT-15; assay: Antiproliferative activity against human HCT15 cells after 24 hrs by WST-1 assay; format: functional, cell-based; settings: HCT-15, 24 h
Method in brief: (§2)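 WST-1 viability assay. Cells seeded at 5 × 10^3 per well and grown 24 h, then given lissoclibadins at 0.1−40 μM (etoposide 1.0−100 μM) in triplicate for 24 h. WST-1 added and absorbance read 4 h later at 450 nm, background subtracted at 650 nm. Viability expressed as % of control; IC50 taken as 50% inhibition of viability. Three experiments, mean ± SD.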

[4] = tested on: HeLa S3; assay: Antiproliferative activity against human HeLaS3 cells after 24 hrs by WST-1 assay; format: functional, cell-based; settings: HeLa S3, 24 h; method in brief: as §2
[5] = tested on: MCF7; assay: Antiproliferative activity against human MCF7 cells after 24 hrs by WST-1 assay; format: functional, cell-based; settings: MCF7, 24 h; method in brief: as §2
[6] = tested on: NCI-H28; assay: Antiproliferative activity against human NCI-H28 cells after 24 hrs by WST-1 assay; format: functional, cell-based; settings: NCI-H28, 24 h; method in brief: as §2
[7] = tested on: MCF7; assay: Antiproliferative activity against human MCF7 cells assessed as effect on cell adhesion after 24 hrs by light microscopic analysis; format: functional, cell-based; method in brief: as §1
[8] = tested on: NCI-H28; assay: Antiproliferative activity against human NCI-H28 cells assessed as effect on cell adhesion after 24 hrs by light microscopic analysis; format: functional, cell-based; method in brief: as §1
[9] = tested on: HCT-15; assay: Antiproliferative activity against human HCT15 cells assessed as effect on cell morphology after 24 hrs by light microscopic analysis; format: functional, cell-based; method in brief: as §1
[10] = tested on: HeLa S3; assay: Antiproliferative activity against human HeLaS3 cells assessed as effect on cell morphology after 24 hrs by light microscopic analysis; format: functional, cell-based; method in brief: as §1
[11] = tested on: MCF7; assay: Antiproliferative activity against human MCF7 cells assessed as effect on cell morphology after 24 hrs by light microscopic analysis; format: functional, cell-based; method in brief: as §1
[12] = tested on: NCI-H28; assay: Antiproliferative activity against human NCI-H28 cells assessed as effect on cell morphology after 24 hrs by light microscopic analysis; format: functional, cell-based; method in brief: as §1
[13] = tested on: HCT-15; assay: Antiproliferative activity against human HCT15 cells assessed as effect on cell adhesion up to 10 uM after 24 hrs by light microscopic analysis; format: functional, cell-based; method in brief: as §1
[14] = tested on: HeLa S3; assay: Antiproliferative activity against human HeLaS3 cells assessed as effect on cell adhesion up to 10 uM after 24 hrs by light microscopic analysis; format: functional, cell-based; method in brief: as §1
[15] = tested on: MCF7; assay: Antiproliferative activity against human MCF7 cells assessed as effect on cell adhesion up to 10 uM after 24 hrs by light microscopic analysis; format: functional, cell-based; method in brief: as §1
[16] = tested on: NCI-H28; assay: Antiproliferative activity against human NCI-H28 cells assessed as effect on cell adhesion up to 10 uM after 24 hrs by light microscopic analysis; format: functional, cell-based; method in brief: as §1
[17] = tested on: HCT-15; assay: Antiproliferative activity against human HCT15 cells assessed as effect on cell morphology up to 10 uM after 24 hrs by light microscopic analysis; format: functional, cell-based; method in brief: as §1
[18] = tested on: HeLa S3; assay: Antiproliferative activity against human HeLaS3 cells assessed as effect on cell morphology up to 10 uM after 24 hrs by light microscopic analysis; format: functional, cell-based; method in brief: as §1
[19] = tested on: MCF7; assay: Antiproliferative activity against human MCF7 cells assessed as effect on cell morphology up to 10 uM after 24 hrs by light microscopic analysis; format: functional, cell-based; method in brief: as §1
[20] = tested on: NCI-H28; assay: Antiproliferative activity against human NCI-H28 cells assessed as effect on cell morphology up to 10 uM after 24 hrs by light microscopic analysis; format: functional, cell-based; method in brief: as §1
[21] = tested on: HCT-15; assay: Antiproliferative activity against human HCT15 cells assessed as nuclear chromatin condensation at 5 uM after 24 hrs by Hoechst-33258 staining-based fluorescent microscopic analysis; format: functional, cell-based
Method in brief: (§3)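 Cells at 5 × 10^4 cells/mL precultured 24 h, then treated 24 h (HCT-15 at 5 μM; HeLa-S3, MCF-7, NCI-H28 at 10 μM). Cells trypsinized, washed in PBS, fixed in 1.0% paraformaldehyde at 4 °C for 15 min, stained with 1 mg/mL Hoechst-33258 at 4 °C for 15 min. After washing, mounted in antifade reagent and examined by fluorescence microscopy.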

[22] = tested on: HCT-15; assay: Antiproliferative activity against human HCT15 cells assessed as fragmentation of nuclei at 5 uM after 24 hrs by Hoechst-33258 staining-based fluorescent microscopic analysis; format: functional, cell-based; method in brief: as §3
[23] = tested on: HeLa S3; assay: Antiproliferative activity against human HeLaS3 cells assessed as nuclear chromatin condensation at 10 uM after 24 hrs by Hoechst-33258 staining-based fluorescent microscopic analysis; format: functional, cell-based; method in brief: as §3
[24] = tested on: HeLa S3; assay: Antiproliferative activity against human HeLaS3 cells assessed as fragmentation of nuclei at 10 uM after 24 hrs by Hoechst-33258 staining-based fluorescent microscopic analysis; format: functional, cell-based; method in brief: as §3
[25] = tested on: MCF7; assay: Antiproliferative activity against human MCF7 cells assessed as nuclear chromatin condensation at 10 uM after 24 hrs by Hoechst-33258 staining-based fluorescent microscopic analysis; format: functional, cell-based; method in brief: as §3
[26] = tested on: MCF7; assay: Antiproliferative activity against human MCF7 cells assessed as fragmentation of nuclei at 10 uM after 24 hrs by Hoechst-33258 staining-based fluorescent microscopic analysis; format: functional, cell-based; method in brief: as §3
[27] = tested on: NCI-H28; assay: Antiproliferative activity against human NCI-H28 cells assessed as nuclear chromatin condensation at 10 uM after 24 hrs by Hoechst-33258 staining-based fluorescent microscopic analysis; format: functional, cell-based; method in brief: as §3
[28] = tested on: NCI-H28; assay: Antiproliferative activity against human NCI-H28 cells assessed as nuclear fragmentation at 10 uM after 24 hrs by Hoechst-33258 staining-based fluorescent microscopic analysis; format: functional, cell-based; method in brief: as §3
[29] = tested on: HCT-15; assay: Induction of apoptosis in human HCT15 cells assessed as early apoptotic cells at 5 uM after 3 hrs by annexin V-FITC/propidium iodide staining-based flow cytometric analysis relative to control; format: functional
Method in brief: (§4)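 HCT-15 cells at 5 × 10^4 cells/mL precultured 24 h, then given 5.0 μM in DMSO or DMSO alone (final 0.1%) for 3, 6, 12 or 24 h. Adherent cells trypsinized, pooled, stained with annexin V-FITC and PI, and analysed by flow cytometry. Early apoptosis = annexin V+/PI−; late = annexin V+/PI+. Three independent experiments, mean ± SD.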

[30] = tested on: HCT-15; assay: Induction of apoptosis in human HCT15 cells assessed as early apoptotic cells at 5 uM after 6 hrs by annexin V-FITC/propidium iodide staining-based flow cytometric analysis relative to control; format: functional; method in brief: as §4
[31] = tested on: HCT-15; assay: Induction of apoptosis in human HCT15 cells assessed as early apoptotic cells at 5 uM after 12 hrs by annexin V-FITC/propidium iodide staining-based flow cytometric analysis relative to control; format: functional; method in brief: as §4
[32] = tested on: HCT-15; assay: Induction of apoptosis in human HCT15 cells assessed as early apoptotic cells at 5 uM after 24 hrs by annexin V-FITC/propidium iodide staining-based flow cytometric analysis relative to control; format: functional; method in brief: as §4
[33] = tested on: HCT-15; assay: Induction of apoptosis in human HCT15 cells assessed as late apoptotic cells at 5 uM by annexin V-FITC/propidium iodide staining-based flow cytometric analysis; format: functional, cell-based; settings: TDE = time-dependent effect; method in brief: as §4
[34] = tested on: HCT-15; assay: Induction of apoptosis in human HCT15 cells at 5 uM after 12 hrs in presence of pan-caspase inhibitor z-VAD-fmk by annexin V-FITC/propidium iodide staining-based flow cytometric analysis (reference value: 64%); format: functional
Method in brief: (§5)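 HCT-15 cells at 5 × 10^4 cells/mL precultured 24 h, then given z-VAD-fmk, z-IETD-fmk or z-LEHD-fmk at 50 μM for 30 min before 5.0 μM compound in DMSO (DMSO final 0.1%). Annexin V-FITC/PI staining read by flow cytometry. Three independent experiments, mean ± SD; one-way ANOVA with Bonferroni post hoc tests.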

[35] = tested on: HCT-15; assay: Induction of apoptosis in human HCT15 cells at 5 uM after 12 hrs in presence of caspase-8 inhibitor z-IETD-fmk by annexin V-FITC/propidium iodide staining-based flow cytometric analysis; format: functional, cell-based; method in brief: as §5
[36] = tested on: HCT-15; assay: Induction of apoptosis in human HCT15 cells at 5 uM after 12 hrs in presence of caspase-9 inhibitor z-LEHD-fmk by annexin V-FITC/propidium iodide staining-based flow cytometric analysis; format: functional, cell-based; method in brief: as §5
[37] = tested on: HCT-15; assay: Induction of apoptosis in human HCT15 cells assessed as effect on cell adhesion at 5 uM in presence of caspase-9 inhibitor z-LEHD-fmk by light microscopic analysis; format: functional, cell-based
[38] = tested on: HCT-15; assay: Induction of apoptosis in human HCT15 cells assessed as effect on cell adhesion at 5 uM in presence of caspase-8 inhibitor z-IETD-fmk by light microscopic analysis; format: functional, cell-based
[39] = tested on: HCT-15; assay: Induction of apoptosis in human HCT15 cells assessed as effect on cell adhesion at 5 uM in presence of pan-caspase inhibitor z-VAD-fmk by light microscopic analysis; format: functional, cell-based
[40] = tested on: HCT-15; assay: Induction of apoptosis in human HCT15 cells assessed as effect on cell morphology at 5 uM in presence of caspase-9 inhibitor z-LEHD-fmk by light microscopic analysis; format: functional, cell-based
[41] = tested on: HCT-15; assay: Induction of apoptosis in human HCT15 cells assessed as effect on cell morphology at 5 uM in presence of caspase-8 inhibitor z-IETD-fmk by light microscopic analysis; format: functional, cell-based
[42] = tested on: HCT-15; assay: Induction of apoptosis in human HCT15 cells assessed as effect on cell morphology at 5 uM in presence of pan-caspase inhibitor z-VAD-fmk by light microscopic analysis; format: functional, cell-based
[43] = tested on: HCT-15; assay: Antitumor activity against human HCT15 cells xenografted in BALB/c nu/nu athymic mouse assessed as tumor growth inhibition at 25 mg/kg/day administered intratumorally on day 0, 2, 4, 6, 8 and 10 measured on day 28 post dose relative to control; format: functional; settings: read-out: TGI
Method in brief: (§6)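 Female 6-week-old Balb/c nu/nu mice injected subcutaneously in the lower back with HCT-15 cells (1 × 10^8/mL) mixed 1:1 with Matrigel. Once tumors reached 50−100 mm3 (day 0), mice were randomized, 6 per group. Dosing was intratumoral in PBS with 5% DMSO and 5% glucose on days 0, 2, 4, 6, 8 and 10; controls received vehicle. Tumor volume (L×W×D×π/6) and body weight measured every other day to day 28.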

[44] = tested on: HCT-15; assay: Antitumor activity against human HCT15 cells xenografted in BALB/c nu/nu athymic mouse assessed as tumor growth inhibition at 5 mg/kg administered intratumorally on day 0, 2, 4, 6, 8 and 10 measured up to 28 days; format: functional, organism-based; method in brief: as §6
[45] = tested on: Mus musculus; assay: Toxicity in BALB/c nu/nu athymic mouse xenografted with human HCT15 cells assessed as body weight loss at 5 to 25 mg/kg administered intratumorally treated on day 0, 2, 4, 6, 8 and 10 measured every second day for 28 days; format: organism-based; settings: in vivo, other, 672 h; method in brief: as §6

COc1c(OC)c2c(c(CCN(C)C)c1SC)SSc1c(CCN(C)C)c(SC)c(OC)c(OC)c1Sc1c(OC)c(OC)c(SC)c(CCN(C)C)c1S2 [LISSOCLIBADIN 1]
60%: inhibition in vivo at 25 mg/kg/day [43]
7.6 µM: IC50 [5]
37%: Activity [30]
40%: Activity [32]
active: Activity [1] Dose-dependent effect | Activity [2] Dose-dependent effect | Activity [7] Dose-dependent effect | Activity [8] Dose-dependent effect | Activity [9] Dose-dependent effect | Activity [10] Dose-dependent effect | Activity [11] Dose-dependent effect | Activity [12] Dose-dependent effect | Activity [13] | Activity [14] | Activity [15] | Activity [16] | Activity [17] | Activity [18] | Activity [19] | Activity [20] | Activity [21] | Activity [22] | Activity [23] | Activity [24] | Activity [25] | Activity [26] | Activity [27] | Activity [28] | Activity [33] Tde | Activity [35] | Activity [36] | Activity [37] | Activity [38] | Activity [39] | Activity [40] | Activity [41] | Activity [42]
11%: Activity [29] | Activity [34]
43%: Activity [31]
6.3 µM: IC50 [4]
Non-Toxic: Activity [45]
7.1 µM: IC50 [6]
inactive: TGI [44]
4 µM: IC50 [3]

COc1c(OC)c2c(c(CCN(C)C)c1SC)Sc1c(OC)c(OC)c(SC)c(CCN(C)C)c1S2 [LISSOCLIBADIN 3]
16 µM: IC50 [4]
13.2 µM: IC50 [3]
